Data reported in ChEMBL document CHEMBL4699576, “Oxidized Juncuenin B Analogues with Increased Antiproliferative Activity on Human Adherent Cell Lines: Semisynthesis and Biological Evaluation” (J Nat Prod, 2020).
Calls of active or inactive are those of the source. The calls are words filed in the database; no cut-off is given here.

Assays:
NIH3T3 [1] = assay: Antiproliferative activity against mouse NIH/3T3 cells assessed as reduction in cell viability after 72 hrs by MTT assay; type: functional, cell-based; settings: NIH3T3, 72 h
In short: (§1)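 Cells were grown in MEM with 10% FBS, 1% nonessential amino acids and 1% penicillin–streptomycin–amphotericin B at 37 °C in humidified 5% CO2. They were seeded at 5000 cells/well and exposed to 0.1–30 μM compound for 72 h. MTT (5 mg/mL solution) was added for 4 h, and formazan was dissolved in DMSO and read at 545 nm against untreated cells. IC50 values came from normalized sigmoidal dose–response fits.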

MDA-MB-231 = assay: Antiproliferative activity against human MDA-MB-231 cells assessed as reduction in cell viability after 72 hrs by MTT assay; type: functional, cell-based; settings: MDA-MB-231, 72 h
MCF7 [2] = assay: Antiproliferative activity against human MCF7 cells assessed as reduction in cell viability after 72 hrs by MTT assay; type: functional, cell-based; settings: MCF7, 72 h; in short: as §1
HeLa [3] = assay: Antiproliferative activity against human HeLa cells assessed as reduction in cell viability after 72 hrs by MTT assay; type: functional, cell-based; in short: as §1
A2780 [4] = assay: Antiproliferative activity against human A2780 cells assessed as reduction in cell viability after 72 hrs by MTT assay; type: functional, cell-based; settings: A2780, 72 h; in short: as §1
[5] = Selectivity ratio of IC50 for antiproliferative activity against human T47D cells to IC50 for antiproliferative activity against human MCF7 cells; type: functional
SGC-7901 = assay: Antiproliferative activity against human SGC-7901 cells assessed as reduction in cell viability after 48 hrs by Alamar Blue assay; type: functional, cell-based; settings: SGC-7901, 48 h
AGS = assay: Antiproliferative activity against human AGS cells assessed as reduction in cell viability after 48 hrs by Alamar Blue assay; type: functional, cell-based
C-33-A [6] = assay: Antiproliferative activity against human C33A cells assessed as reduction in cell viability after 72 hrs by MTT assay; type: functional, cell-based
In short: (§2)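 C33A cells were kept in MEM with 10% FBS, 1% nonessential amino acids and 1% penicillin–streptomycin–amphotericin B at 37 °C under 5% CO2. They were seeded at 10 000 cells/well and treated with 0.1–30 μM for 72 h. MTT (5 mg/mL solution) was added for 4 h, and formazan was dissolved in DMSO and read at 545 nm against untreated controls. IC50 values came from normalized sigmoidal curve fits.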

T47D [7] = assay: Antiproliferative activity against human T47D cells assessed as reduction in cell viability at 0.1 to 30 uM after 72 hrs by MTT assay; type: functional, cell-based; settings: dose microM 0.1-30, time 72.0 hrs; in short: as §1
HeLa [8] = assay: Antiproliferative activity against human HeLa cells assessed as reduction in cell viability at 0.1 to 30 uM after 72 hrs by MTT assay; settings: dose microM 0.1-30, time 72.0 hrs
T47D [9] = assay: Antiproliferative activity against human T47D cells assessed as reduction in cell viability after 72 hrs by MTT assay; type: functional, cell-based; in short: as §1
SiHa [10] = assay: Antiproliferative activity against human SiHa cells assessed as reduction in cell viability at 0.1 to 30 uM after 72 hrs by MTT assay; type: functional, cell-based; settings: dose microM 0.1-30, time 72.0 hrs; in short: as §1
MCF7 [11] = assay: Antiproliferative activity against human MCF7 cells assessed as reduction in cell viability at 0.1 to 30 uM after 72 hrs by MTT assay; settings: dose microM 0.1-30, time 72.0 hrs
A2780 [12] = assay: Antiproliferative activity against human A2780 cells assessed as reduction in cell viability at 0.1 to 30 uM after 72 hrs by MTT assay; type: functional, cell-based; settings: dose microM 0.1-30, time 72.0 hrs; in short: as §1
C-33-A [13] = assay: Antiproliferative activity against human C33A cells assessed as reduction in cell viability at 0.1 to 30 uM after 72 hrs by MTT assay; type: functional, cell-based; settings: dose microM 0.1-30, time 72.0 hrs; in short: as §2
NIH3T3 [14] = assay: Antiproliferative activity against mouse NIH/3T3 cells assessed as reduction in cell viability at 0.1 to 30 uM after 72 hrs by MTT assay; type: functional, cell-based; settings: dose microM 0.1-30, time 72.0 hrs; in short: as §1
SiHa [15] = assay: Antiproliferative activity against human SiHa cells assessed as reduction in cell viability after 72 hrs by MTT assay; type: functional, cell-based; in short: as §1

Compound | Activity (HeLa [8]) | Activity (MCF7 [11]) | Activity (A2780 [12]) | Activity (C-33-A [13]) | Activity (NIH3T3 [14]) | also measured
C=Cc1c(C)c(O)cc2c1CCc1c-2ccc(O)c1C |  |  |  |  |  | IC50 (NIH3T3 [1]): > 30 µM; IC50 (MDA-MB-231): 9.4 µM; IC50 (MCF7 [2]): 11.7 µM; IC50 (HeLa [3]): 2.9 µM; IC50 (A2780 [4]): 7.3 µM; Ratio IC50 [5]: 2.5
C=Cc1cc(O)cc2ccc3c(C)c(O)ccc3c12 |  |  |  |  |  | IC50 (SGC-7901): 35.9 µM; IC50 (AGS): 32.9 µM
C=CC1=C(C)C(=O)C=C2c3ccc(O)c(C)c3CC[C@@]21OC | Active |  |  |  |  | IC50 (NIH3T3 [1]): 25.8 µM; IC50 (MCF7 [2]): 6.2 µM; IC50 (HeLa [3]): 0.9 µM; IC50 (A2780 [4]): 8.7 µM; IC50 (C-33-A [6]): 5.3 µM; Activity (T47D [7]): Active
C=CC1=C(C)C(=O)C=C2c3ccc(O)c(C)c3CC[C@@]21OCC | Active | Active |  |  |  | IC50 (NIH3T3 [1]): > 30 µM; IC50 (HeLa [3]): 3.7 µM; IC50 (A2780 [4]): 2.8 µM; IC50 (C-33-A [6]): 4.9 µM; IC50 (T47D [9]): 8.8 µM; Activity (T47D [7]): Active; Activity (SiHa [10]): inactive
C=CC1=C(C)C(=O)C=C2c3ccc(O)c(C)c3CC[C@]21OC | inactive | inactive | inactive | inactive |  | 
C=CC1=C(C)C(=O)C=C2c3ccc(O)c(C)c3CC[C@]21OCC | inactive |  | inactive | inactive |  | Activity (SiHa [10]): inactive
C=CC1=C(C)C(=O)C(OCCCC)(OCCCC)c2c1ccc1c2C=CC(=O)C1(C)OCCCC (racemic) | inactive | inactive | inactive | inactive | inactive | 
C=CC1=C(C)C(=O)C=C2C3(OCC)C=CC(=O)C(C)=C3CCC21OCC (racemic) | inactive | inactive | inactive | inactive | inactive | 
C=CC1=C2CCc3c(ccc(O)c3C)C2=CC(=O)C1(C)OCC (racemic) | inactive | inactive | inactive | inactive | inactive | 
C=Cc1c(C)c(O)c(OC)c2c3c(ccc12)C(C)(OC)C(=O)C=C3 (racemic) | inactive | inactive | inactive | inactive | inactive | 
C=Cc1c(C)c(O)cc2c3c(ccc12)C(C)(OCC)C(=O)C=C3 (racemic) | inactive | inactive | inactive | inactive | inactive | 
C=CC1=C(C)C(=O)C=C2C3(OC)C=CC(=O)C(C)=C3CCC21OC (racemic; 2a) | inactive | inactive | inactive | inactive | inactive | 
C=CC1=C(C)C(=O)C=C2C3(OC)C=CC(=O)C(C)=C3CCC21OC (racemic; 2b) | inactive | inactive | inactive | inactive | inactive | 
C=CC1=C(C)C(=O)C=C2C3=C(CCC21OCC)C(C)(OCC)C(=O)C=C3 (racemic; 6a) | Active | Active | Active | Active | Active | 
C=CC1=C(C)C(=O)C=C2C3=C(CCC21OCC)C(C)(OCC)C(=O)C=C3 (racemic; 6b) | Active | Active | Active | Active | Active | 
C=CC1=C(C)C(=O)C=C2C3=C(CC[C@@]21OC)[C@](C)(OC)C(=O)C=C3 (stereo in doubt) | Active |  |  |  |  | IC50 (NIH3T3 [1]): 21.6 µM; IC50 (A2780 [4]): 7.7 µM; IC50 (C-33-A [6]): 5.3 µM; IC50 (T47D [9]): 15 µM; IC50 (SiHa [15]): 20 µM; Activity (T47D [7]): Active
C=CC1=C(C)C(=O)C=C2C3=C(CC[C@]21OC)[C@@](C)(OC)C(=O)C=C3 (stereo in doubt) |  |  |  |  |  | IC50 (NIH3T3 [1]): > 30 µM; IC50 (T47D [9]): 15 µM; IC50 (SiHa [15]): 20 µM
C=CC1=C(C)C(=O)C=C2C3=C(CC[C@]21OC)[C@](C)(OC)C(=O)C=C3 (stereo in doubt) |  |  |  |  |  | IC50 (T47D [9]): 15 µM; IC50 (SiHa [15]): 20 µM
C=CC1=C(C)C(=O)C=C2C3=C(CC[C@@]21OC)[C@@](C)(OC)C(=O)C=C3 (stereo in doubt) |  |  |  |  |  | IC50 (T47D [9]): 15 µM; IC50 (SiHa [15]): 20 µM
